ChEMBL document CHEMBL1151705, “Novel azalides derived from 16-membered macrolides. Part II: Isolation of the linear 9-formylcarboxylic acid and its sequential macrocyclization with an amino alcohol or an azidoamine” (2008)
≈ marks a conversion by molar mass, not a printed value.

Tests used:
Haemophilus influenzae [1] = assay: Antimicrobial activity against drug-susceptible Haemophilus influenzae 2 after 20 hrs by agar dilution method; type: functional
In short: (§1)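 Streptococci, H. influenzae and M. catarrhalis were precultured on blood agar plates. Suspensions of about 10⁶ CFU/ml were inoculated onto sensitivity disk agar supplemented with 5% horse blood and incubated at 37 °C for 20 h. MIC was read as the lowest drug concentration with no visible growth.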

Streptococcus pneumoniae [2] = assay: Antimicrobial activity against Streptococcus pneumoniae 8 expressing inducible ermB after 20 hrs by agar dilution method; type: functional; in short: as §1
Moraxella catarrhalis [3] = assay: Antimicrobial activity against drug-susceptible Moraxella catarrhalis 2 after 20 hrs by agar dilution method; type: functional; in short: as §1
Staphylococcus aureus [4] = assay: Antimicrobial activity against drug-susceptible Staphylococcus aureus 209P JC-1 after 20 hrs by agar dilution method; type: functional
In short: (§2)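 Agar dilution MIC. S. aureus seed culture was grown in sensitivity test broth. Cell suspension (about 10⁶ CFU/ml) was inoculated onto sensitivity disk agar with 5% horse blood and incubated at 37 °C for 20 h. MIC was the lowest drug concentration that prevented visible growth.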

Streptococcus pneumoniae [5] = assay: Antimicrobial activity against drug-susceptible Streptococcus pneumoniae DP1 Type1 after 20 hrs by agar dilution method; type: functional; in short: as §1
Staphylococcus aureus [6] = assay: Antimicrobial activity against drug-susceptible Staphylococcus aureus 2 after 20 hrs by agar dilution method; type: functional; in short: as §2
Staphylococcus aureus [7] = assay: Antimicrobial activity against drug-susceptible Staphylococcus aureus 3 after 20 hrs by agar dilution method; type: functional; in short: as §2
Streptococcus pneumoniae [8] = assay: Antimicrobial activity against Streptococcus pneumoniae 6 constitutively expressing ermB after 20 hrs by agar dilution method; type: functional; in short: as §1
Streptococcus pneumoniae [9] = assay: Antimicrobial activity against Streptococcus pneumoniae 10 expressing mefA after 20 hrs by agar dilution method; type: functional; in short: as §1
Moraxella catarrhalis [10] = assay: Antimicrobial activity against drug-susceptible Moraxella catarrhalis 1 after 20 hrs by agar dilution method; type: functional; in short: as §1
Streptococcus pyogenes [11] = assay: Antimicrobial activity against drug-susceptible Streptococcus pyogenes 1 after 20 hrs by agar dilution method; type: functional; in short: as §1
Streptococcus pneumoniae [12] = assay: Antimicrobial activity against Streptococcus pneumoniae 5 constitutively expressing ermB/mefA after 20 hrs by agar dilution method; type: functional; in short: as §1
Haemophilus influenzae [13] = assay: Antimicrobial activity against drug-susceptible Haemophilus influenzae 1 after 20 hrs by agar dilution method; type: functional; in short: as §1
Streptococcus pyogenes [14] = assay: Antimicrobial activity against Streptococcus pyogenes 3 expressing mefA after 20 hrs by agar dilution method; type: functional; in short: as §1
Haemophilus influenzae [15] = assay: Antimicrobial activity against drug-susceptible Haemophilus influenzae 4 after 20 hrs by agar dilution method; type: functional; in short: as §1
Streptococcus pneumoniae [16] = assay: Antimicrobial activity against drug-susceptible Streptococcus pneumoniae 3 after 20 hrs by agar dilution method; type: functional; in short: as §1
Streptococcus pneumoniae [17] = assay: Antimicrobial activity against Streptococcus pneumoniae 4 constitutively expressing ermB after 20 hrs by agar dilution method; type: functional; in short: as §1
Staphylococcus aureus [18] = assay: Antimicrobial activity against Staphylococcus aureus 6 expressing inducible ermC after 20 hrs by agar dilution method
Staphylococcus aureus [19] = assay: Antimicrobial activity against Staphylococcus aureus 5 expressing inducible ermB after 20 hrs by agar dilution method; type: functional; in short: as §2
Streptococcus pneumoniae [20] = assay: Antimicrobial activity against Streptococcus pneumoniae 9 expressing mefA after 20 hrs by agar dilution method; type: functional; in short: as §1
Streptococcus pneumoniae [21] = assay: Antimicrobial activity against drug-susceptible Streptococcus pneumoniae 2 after 20 hrs by agar dilution method; type: functional; in short: as §1
Streptococcus pneumoniae [22] = assay: Antimicrobial activity against Streptococcus pneumoniae 7 expressing inducible ermB after 20 hrs by agar dilution method; type: functional; in short: as §1
Haemophilus influenzae [23] = assay: Antimicrobial activity against drug-susceptible Haemophilus influenzae 3 after 20 hrs by agar dilution method; type: functional; in short: as §1
Staphylococcus aureus [24] = assay: Antimicrobial activity against Staphylococcus aureus 4 constitutively expressing ermA after 20 hrs by agar dilution method; type: functional; in short: as §2
Streptococcus pyogenes [25] = assay: Antimicrobial activity against Streptococcus pyogenes 2 constitutively expressing ermB after 20 hrs by agar dilution method; type: functional; in short: as §1
[26] = Haemophilus influenzae, 20 h, read-out: MIC
[27] = Streptococcus pneumoniae, 20 h, read-out: MIC
[28] = Streptococcus pyogenes, 20 h, read-out: MIC

MIC (Streptococcus pneumoniae [2]) | MIC (Moraxella catarrhalis [3]) | MIC (Staphylococcus aureus [4]) | MIC (Streptococcus pneumoniae [5]) | MIC (Staphylococcus aureus [6]) | MIC (Staphylococcus aureus [7]) | MIC (Moraxella catarrhalis [10]) | MIC (Streptococcus pneumoniae [16]) | MIC (Staphylococcus aureus [18]) | MIC (Staphylococcus aureus [19]) | MIC (Streptococcus pneumoniae [22]) | MIC (Haemophilus influenzae [1]; [26]) | MIC (Staphylococcus aureus [24]) | MIC (Streptococcus pneumoniae [8]; [27]) | MIC (Streptococcus pneumoniae [9]; [27]) | MIC (Streptococcus pyogenes [11]; [28]) | MIC (Streptococcus pneumoniae [12]; [27]) | MIC (Streptococcus pyogenes [25]) | MIC (Haemophilus influenzae [13]; [26]) | MIC (Streptococcus pyogenes [14]; [28]) | other results | SMILES
128 µg/mL (≈ 130 µM) | 2 µg/mL (≈ 2.03 µM) | 0.25 µg/mL (≈ 0.253 µM) | 0.015 µg/mL (≈ 0.0152 µM) | 0.5 µg/mL (≈ 0.507 µM) | 0.25 µg/mL (≈ 0.253 µM) | 2 µg/mL (≈ 2.03 µM) | 0.03 µg/mL (≈ 0.0304 µM) | 0.5 µg/mL (≈ 0.507 µM) | 0.25 µg/mL (≈ 0.253 µM) | 128 µg/mL (≈ 130 µM) |  |  |  |  |  |  |  |  |  | MIC (Haemophilus influenzae [1]): 4 µg/mL (≈ 4.06 µM); MIC (Streptococcus pneumoniae [8]): >128 µg/mL; MIC (Streptococcus pneumoniae [9]): 0.06 µg/mL (≈ 0.0608 µM); MIC (Streptococcus pyogenes [11]): 0.13 µg/mL (≈ 0.132 µM); MIC (Streptococcus pneumoniae [12]): >128 µg/mL; MIC (Haemophilus influenzae [13]): 64 µg/mL (≈ 64.9 µM); MIC (Streptococcus pyogenes [14]): 0.5 µg/mL (≈ 0.507 µM); MIC (Haemophilus influenzae [15]): 16 µg/mL (≈ 16.2 µM); MIC (Streptococcus pneumoniae [17]): >128 µg/mL; MIC (Streptococcus pneumoniae [20]): 0.06 µg/mL (≈ 0.0608 µM); MIC (Streptococcus pneumoniae [21]): 0.06 µg/mL (≈ 0.0608 µM); MIC (Haemophilus influenzae [23]): 16 µg/mL (≈ 16.2 µM) | CCOC(=O)[C@H]1[C@H](C)O[C@@H](O[C@H]2[C@H](N(C)C)[C@@H](O)[C@H](O[C@H]3[C@@H](CC=O)C[C@@H](C)[C@@H](O)CN(C)CC(/C=C/Cc4cnc5ccccc5c4)CCOC(=O)C[C@@H](OC(=O)CC)[C@@H]3OC)O[C@@H]2C)C[C@@]1(C)O (stereo in doubt; form 2)
 | 1 µg/mL (≈ 1.03 µM) | 1 µg/mL (≈ 1.03 µM) |  | 2 µg/mL (≈ 2.06 µM) | 0.5 µg/mL (≈ 0.515 µM) | 2 µg/mL (≈ 2.06 µM) |  | 1 µg/mL (≈ 1.03 µM) | 0.5 µg/mL (≈ 0.515 µM) |  | 2 µg/mL (≈ 2.06 µM) | > 128 µg/mL | > 128 µg/mL | 0.25 µg/mL (≈ 0.257 µM) | 0.5 µg/mL (≈ 0.515 µM) | > 128 µg/mL | > 128 µg/mL | 64 µg/mL (≈ 65.9 µM) | 2 µg/mL (≈ 2.06 µM) | MIC (Streptococcus pneumoniae [2]; [27]): > 128 µg/mL; MIC (Streptococcus pneumoniae [5]; [27]): 0.13 µg/mL (≈ 0.134 µM); MIC (Haemophilus influenzae [15]; [26]): 32 µg/mL (≈ 32.9 µM); MIC (Streptococcus pneumoniae [16]; [27]): 0.25 µg/mL (≈ 0.257 µM); MIC (Streptococcus pneumoniae [17]; [27]): > 128 µg/mL; MIC (Streptococcus pneumoniae [20]; [27]): 0.25 µg/mL (≈ 0.257 µM); MIC (Streptococcus pneumoniae [21]; [27]): 0.13 µg/mL (≈ 0.134 µM); MIC (Streptococcus pneumoniae [22]; [27]): > 128 µg/mL; MIC (Haemophilus influenzae [23]; [26]): 16 µg/mL (≈ 16.5 µM) | CCOC(=O)[C@H]1[C@H](C)O[C@@H](O[C@H]2[C@H](N(C)C)[C@@H](O)[C@H](O[C@H]3[C@@H](CC=O)C[C@@H](C)[C@@H](O)CN(C)CCC(C/C=C/c4ccnc5ccccc45)NC(=O)C[C@@H](OC(=O)CC)[C@@H]3OC)O[C@@H]2C)C[C@@]1(C)O (single isomer, unassigned)
8 µg/mL |  | 0.5 µg/mL | 0.03 µg/mL | 1 µg/mL |  | 1 µg/mL | 0.06 µg/mL | 0.5 µg/mL | 0.5 µg/mL | 8 µg/mL | 1 µg/mL | > 128 µg/mL | > 128 µg/mL | 0.13 µg/mL | 0.25 µg/mL | > 128 µg/mL | > 128 µg/mL | 32 µg/mL | 1 µg/mL | MIC (Moraxella catarrhalis [3]; Moraxella catarrhalis, 20 h, read-out: MIC): 2 µg/mL; MIC (Staphylococcus aureus [7]; Staphylococcus aureus, 20 h, read-out: MIC): 0.5 µg/mL; MIC (Haemophilus influenzae [15]; [26]): 8 µg/mL; MIC (Streptococcus pneumoniae [17]; [27]): > 128 µg/mL; MIC (Streptococcus pneumoniae [20]; [27]): 0.13 µg/mL; MIC (Streptococcus pneumoniae [21]; [27]): 0.13 µg/mL; MIC (Haemophilus influenzae [23]; [26]): 8 µg/mL | CCOC(=O)[C@H]1[C@H](C)O[C@@H](O[C@H]2[C@H](N(C)C)[C@@H](O)[C@H](O[C@H]3[C@@H](CC=O)C[C@@H](C)[C@@H](O)CN(C)CCC(/C=C/Cc4ccnc5ccccc45)NC(=O)C[C@@H](OC(=O)CC)[C@@H]3OC)O[C@@H]2C)C[C@@]1(C)O (mixture of isomers)
